The source of these data is ChEMBL document CHEMBL5055621, “Synthesis and Characterization of the Novel Rodent-Active and CNS-Penetrant P2X7 Receptor Antagonist Lu AF27139” (J Med Chem, 2021).

Broadly, the Tmax is the time from dosing to the highest level. The Cmax is the highest concentration seen after dosing. What is called inhibition is the percentage by which the read-out fell short of the control. Broadly, the IC50 is the concentration needed to halve the response being measured. Low readings indicate greater potency in that assay, high ones weaker potency in that assay.

Data set [1] is described as follows: Tmax in male rat at 3 mg/kg, po after 7 days. The class given is ADME, organism-based. As to conditions: in vivo, time 7 day; call rule not given here.
Data set [2] in a line: Cmax in rat at 2 mg/kg, po. Set-up: dose 2 mg/kg, route po. As to conditions: in vivo. The format is ADME, organism-based. The gist of the method:
(§1)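 Rats received 1 mg/kg iv or 2 mg/kg po. The plasma concentration–time profile was analysed by a noncompartmental model to give half-life, Cmax, Tmax and absolute oral bioavailability.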

A further data set addresses T1, Cytochrome P450 1A2 (Homo sapiens, UniProt P05177).
T1 sequence (P05177 whole entry): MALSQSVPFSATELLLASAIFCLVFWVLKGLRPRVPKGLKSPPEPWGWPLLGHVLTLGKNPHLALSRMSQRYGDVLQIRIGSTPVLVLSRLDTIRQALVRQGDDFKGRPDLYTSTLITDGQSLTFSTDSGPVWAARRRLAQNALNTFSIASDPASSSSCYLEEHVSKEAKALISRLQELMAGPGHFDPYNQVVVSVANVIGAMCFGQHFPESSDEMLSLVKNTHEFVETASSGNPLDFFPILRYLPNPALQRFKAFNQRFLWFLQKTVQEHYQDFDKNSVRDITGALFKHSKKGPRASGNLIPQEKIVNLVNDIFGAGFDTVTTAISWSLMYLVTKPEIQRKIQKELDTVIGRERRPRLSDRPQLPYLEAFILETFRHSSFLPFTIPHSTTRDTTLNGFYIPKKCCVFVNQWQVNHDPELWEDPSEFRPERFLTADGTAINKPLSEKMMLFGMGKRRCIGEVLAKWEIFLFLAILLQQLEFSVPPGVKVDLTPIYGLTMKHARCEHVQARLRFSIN
Description: Time dependent inhibition of CYP1A2 (unknown origin) upto 25 uM. The class given is ADME.

The nature of data set [3]: Metabolic stability in rat hepatocytes assessed as intrinsic clearance at 1 uM measured after 2 hrs. The format is ADME, cell-based, Hepatocyte. Particulars: read-out: CLH (converted).
A short description of data set [4]: Free plasma concentration in rat at 10 mg/kg, po after 2 hrs by ex vivo equilibrium dialysis. The format is ADME, organism-based. The gist of the method:
(§2)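 Male Sprague–Dawley rats were dosed orally at 1–100 mg/kg, and total plasma concentration was measured at 1 and 2 h. This was multiplied by fraction unbound from ex vivo equilibrium dialysis; mean ± SEM, n = 3 animals.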

Data set [5] is described as follows: Inhibition of BzATP-induced current in rat primary microglia cells measured after repeated BzATP treatment at -60 mV at 100 nM by whole cell patch clamp assay relative to control. The class given is functional. The gist of the method: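 Rat primary microglia were whole-cell patch-clamped at −60 mV (external pH 7.4 with 1.8 mM CaCl2; CsCl/EGTA internal pH 7.2). Currents came from 10 s applications of 300 μM BzATP, applied repeatedly. Compound was applied by gravity via capillary for 60 s, and inhibition was taken relative to the control response.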
A general note: The patch-clamp technique gives a direct electrical read-out from membranes.

The target in data set [6] is Sodium channel protein type 5 subunit alpha (Homo sapiens, UniProt Q14524). Description: Inhibition of human Nav1.5 at 10 uM. Put shortly:
(§3)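 Human Nav1.5, Cav1.2 and KCNQ1/minK channels were tested at 10 μM.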

A further data set deals with T2, Cytochrome P450 2B6 (Homo sapiens, UniProt P20813).
T2 sequence (P20813 whole entry): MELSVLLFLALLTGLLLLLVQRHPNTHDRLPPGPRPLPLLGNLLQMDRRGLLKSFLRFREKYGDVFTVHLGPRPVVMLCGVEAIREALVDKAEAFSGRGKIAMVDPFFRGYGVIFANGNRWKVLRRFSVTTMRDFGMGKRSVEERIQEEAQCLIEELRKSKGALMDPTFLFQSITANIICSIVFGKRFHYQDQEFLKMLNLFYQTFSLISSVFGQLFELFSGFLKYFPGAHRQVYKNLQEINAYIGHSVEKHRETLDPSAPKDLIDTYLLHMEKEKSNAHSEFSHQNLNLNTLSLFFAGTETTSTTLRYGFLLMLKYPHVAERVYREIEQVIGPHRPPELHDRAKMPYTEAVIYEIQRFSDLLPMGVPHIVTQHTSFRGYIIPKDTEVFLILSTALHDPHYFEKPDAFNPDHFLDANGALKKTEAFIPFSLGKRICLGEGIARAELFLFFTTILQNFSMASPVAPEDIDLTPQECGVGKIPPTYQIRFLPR
Description: Time dependent inhibition of CYP2B6 (unknown origin) upto 25 uM. The format is ADME.

Data set [7] has as its target Voltage-dependent L-type calcium channel subunit alpha-1C (Homo sapiens, UniProt Q13936). Description: Inhibition of human Cav1.2 at 10 uM. The gist of the method: as §3
Data set [8] is described as follows: Inhibition of BzATP-induced IL-1beta in mouse primary microglia cells primed with LPS measured after repeated BzATP treatment by microplate reader. The class given is functional, tissue-based. Put shortly:
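Cortical microglia from rat (P3 pups) or mouse were plated 1 day before assay and primed with 3 EU/mL LPS for 3.5 h. Compound was added for 30 min, then BzATP (1 mM) for 30 min at 37 °C. IL-1β was measured by MesoScale assay, normalised to BCA protein, and given as mean ± SD.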

Data set [9] can be described thus: Cmax in female mouse at 100 mg/kg, po after 14 days. Particulars: in vivo.
The nature of data set [10]: Cmax in male rat at 3 mg/kg, po after 7 days. Particulars: in vivo. Set-up: dose 3 mg/kg, time 7 day, route po. The class given is ADME, organism-based.
The nature of data set [11]: Induction of CYP3A4 mRNA expression in human primary hepatocytes at 10 uM. The class given is ADME, cell-based, Hepatocyte. The gist of the method:
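Human hepatocytes were exposed to 10 μM compound. CYP3A4 mRNA was measured as the relative increase, with rifampin at 10 μM as reference inducer.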

Data set [12] can be described thus: Free plasma concentration in rat at 30 mg/kg, po after 1 hr by ex vivo equilibrium dialysis. The class given is ADME, organism-based. Put shortly:
as §2
(In general: Equilibrium dialysis compares concentrations on both sides of a semipermeable membrane.)

Data set [13] can be described thus: Free plasma concentration in rat at 3 mg/kg, po after 1 hr by ex vivo equilibrium dialysis. The format is ADME, organism-based. The gist of the method: as §2
A short description of data set [14]: Tmax in rat at 2 mg/kg, po. The format is ADME, organism-based. As to conditions: in vivo. Put shortly:
as §1

Data set [15] deals with Rattus norvegicus. Description: Toxicity in Sprague-Dawley rat assessed as histological changes up to 150 mg/kg, po by 7 days exploratory toxicology study. The format is organism-based. As to conditions: in vivo, 168 h, time 7 day. Put shortly:
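Exploratory 7-day repeat oral toxicity study in male and female rats at doses from 3 up to 150 mg/kg po. Endpoints were macroscopic pathology, histology and hematology.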

Data set [16] deals with Rattus norvegicus. Description: Reduction in LPS/BzATP-induced IL-1beta release in icv dosed Sprague-Dawley rat frontal cortex assessed as minimal effective dose pretreated 1 hr before BzATP stimulus. The class given is functional. Particulars: read-out: MED. The gist of the method: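 Rats and mice with frontal cortex microdialysis probes and a lateral ventricle cannula received icv LPS (rat 3 μg/5 μL; mouse 0.1 μg/3 μL), and 1 h later oral compound in 20% HP-β-cyclodextrin. BzATP icv (rat 50 μg; mouse 5 μg) followed 1 h later.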

A short description of data set [17]: Free plasma concentration in rat at 100 mg/kg, po after 1 hr by ex vivo equilibrium dialysis. The class given is ADME, organism-based. The gist of the method: as §2
A short description of data set [18]: Thermodynamic solubility of the compound by shake flask HPLC method. Particulars: read-out: Therm_solubility. The format is physicochemical. Put shortly:
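Thermodynamic solubility was measured by shake flask with HPLC quantification.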

Values after ≈ are worked out from the molar mass of the structure shown.

Sequence of Sodium channel protein type 5 subunit alpha (Q14524 whole entry): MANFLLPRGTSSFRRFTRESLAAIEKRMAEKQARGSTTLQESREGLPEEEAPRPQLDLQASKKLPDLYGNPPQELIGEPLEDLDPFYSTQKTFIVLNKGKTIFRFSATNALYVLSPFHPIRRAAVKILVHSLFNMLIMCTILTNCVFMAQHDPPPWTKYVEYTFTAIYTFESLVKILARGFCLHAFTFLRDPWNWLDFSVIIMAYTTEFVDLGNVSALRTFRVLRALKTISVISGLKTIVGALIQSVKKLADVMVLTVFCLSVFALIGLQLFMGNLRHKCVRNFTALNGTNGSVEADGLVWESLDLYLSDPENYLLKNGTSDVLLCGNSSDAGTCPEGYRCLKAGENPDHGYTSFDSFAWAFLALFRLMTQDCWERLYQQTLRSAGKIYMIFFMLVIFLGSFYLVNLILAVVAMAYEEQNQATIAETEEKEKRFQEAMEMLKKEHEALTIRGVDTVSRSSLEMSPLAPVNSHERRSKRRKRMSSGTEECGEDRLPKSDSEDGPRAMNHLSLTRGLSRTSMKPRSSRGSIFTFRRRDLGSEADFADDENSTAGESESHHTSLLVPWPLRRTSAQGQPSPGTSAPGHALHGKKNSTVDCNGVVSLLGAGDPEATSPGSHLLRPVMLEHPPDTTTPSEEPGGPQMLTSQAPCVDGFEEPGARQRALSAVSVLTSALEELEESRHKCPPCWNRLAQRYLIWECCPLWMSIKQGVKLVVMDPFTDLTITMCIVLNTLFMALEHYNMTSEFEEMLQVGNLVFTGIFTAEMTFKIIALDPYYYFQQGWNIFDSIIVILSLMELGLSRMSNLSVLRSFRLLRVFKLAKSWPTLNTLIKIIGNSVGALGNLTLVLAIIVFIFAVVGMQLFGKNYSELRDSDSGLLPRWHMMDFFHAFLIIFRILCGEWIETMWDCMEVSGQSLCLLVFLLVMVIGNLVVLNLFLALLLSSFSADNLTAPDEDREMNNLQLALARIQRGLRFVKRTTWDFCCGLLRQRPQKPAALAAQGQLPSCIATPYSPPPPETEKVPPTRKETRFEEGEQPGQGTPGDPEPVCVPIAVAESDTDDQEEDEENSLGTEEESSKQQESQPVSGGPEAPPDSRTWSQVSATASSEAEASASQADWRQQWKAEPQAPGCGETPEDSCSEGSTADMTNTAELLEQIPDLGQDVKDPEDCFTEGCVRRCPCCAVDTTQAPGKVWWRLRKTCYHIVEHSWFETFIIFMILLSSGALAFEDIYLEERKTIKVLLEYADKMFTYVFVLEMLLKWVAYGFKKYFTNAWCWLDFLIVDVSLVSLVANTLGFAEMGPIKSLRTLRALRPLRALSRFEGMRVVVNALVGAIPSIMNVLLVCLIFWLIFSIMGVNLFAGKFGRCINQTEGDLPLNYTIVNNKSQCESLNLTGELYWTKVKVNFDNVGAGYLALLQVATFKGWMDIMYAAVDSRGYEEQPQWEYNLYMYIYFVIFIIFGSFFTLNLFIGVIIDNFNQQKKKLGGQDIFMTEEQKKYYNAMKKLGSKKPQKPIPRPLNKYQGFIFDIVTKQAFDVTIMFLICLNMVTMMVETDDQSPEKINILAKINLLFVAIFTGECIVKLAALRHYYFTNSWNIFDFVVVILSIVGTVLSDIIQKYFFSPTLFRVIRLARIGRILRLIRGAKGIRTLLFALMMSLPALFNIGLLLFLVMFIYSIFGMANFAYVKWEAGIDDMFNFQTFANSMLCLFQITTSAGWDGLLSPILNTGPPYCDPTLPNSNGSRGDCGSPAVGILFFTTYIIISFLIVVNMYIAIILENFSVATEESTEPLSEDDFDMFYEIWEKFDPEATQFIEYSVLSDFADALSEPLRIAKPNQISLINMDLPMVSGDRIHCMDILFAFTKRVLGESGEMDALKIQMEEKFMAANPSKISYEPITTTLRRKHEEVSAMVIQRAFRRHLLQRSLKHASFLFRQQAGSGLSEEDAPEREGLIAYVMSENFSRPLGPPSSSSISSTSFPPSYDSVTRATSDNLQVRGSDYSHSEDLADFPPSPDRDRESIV
Sequence of Voltage-dependent L-type calcium channel subunit alpha-1C (Q13936 whole entry): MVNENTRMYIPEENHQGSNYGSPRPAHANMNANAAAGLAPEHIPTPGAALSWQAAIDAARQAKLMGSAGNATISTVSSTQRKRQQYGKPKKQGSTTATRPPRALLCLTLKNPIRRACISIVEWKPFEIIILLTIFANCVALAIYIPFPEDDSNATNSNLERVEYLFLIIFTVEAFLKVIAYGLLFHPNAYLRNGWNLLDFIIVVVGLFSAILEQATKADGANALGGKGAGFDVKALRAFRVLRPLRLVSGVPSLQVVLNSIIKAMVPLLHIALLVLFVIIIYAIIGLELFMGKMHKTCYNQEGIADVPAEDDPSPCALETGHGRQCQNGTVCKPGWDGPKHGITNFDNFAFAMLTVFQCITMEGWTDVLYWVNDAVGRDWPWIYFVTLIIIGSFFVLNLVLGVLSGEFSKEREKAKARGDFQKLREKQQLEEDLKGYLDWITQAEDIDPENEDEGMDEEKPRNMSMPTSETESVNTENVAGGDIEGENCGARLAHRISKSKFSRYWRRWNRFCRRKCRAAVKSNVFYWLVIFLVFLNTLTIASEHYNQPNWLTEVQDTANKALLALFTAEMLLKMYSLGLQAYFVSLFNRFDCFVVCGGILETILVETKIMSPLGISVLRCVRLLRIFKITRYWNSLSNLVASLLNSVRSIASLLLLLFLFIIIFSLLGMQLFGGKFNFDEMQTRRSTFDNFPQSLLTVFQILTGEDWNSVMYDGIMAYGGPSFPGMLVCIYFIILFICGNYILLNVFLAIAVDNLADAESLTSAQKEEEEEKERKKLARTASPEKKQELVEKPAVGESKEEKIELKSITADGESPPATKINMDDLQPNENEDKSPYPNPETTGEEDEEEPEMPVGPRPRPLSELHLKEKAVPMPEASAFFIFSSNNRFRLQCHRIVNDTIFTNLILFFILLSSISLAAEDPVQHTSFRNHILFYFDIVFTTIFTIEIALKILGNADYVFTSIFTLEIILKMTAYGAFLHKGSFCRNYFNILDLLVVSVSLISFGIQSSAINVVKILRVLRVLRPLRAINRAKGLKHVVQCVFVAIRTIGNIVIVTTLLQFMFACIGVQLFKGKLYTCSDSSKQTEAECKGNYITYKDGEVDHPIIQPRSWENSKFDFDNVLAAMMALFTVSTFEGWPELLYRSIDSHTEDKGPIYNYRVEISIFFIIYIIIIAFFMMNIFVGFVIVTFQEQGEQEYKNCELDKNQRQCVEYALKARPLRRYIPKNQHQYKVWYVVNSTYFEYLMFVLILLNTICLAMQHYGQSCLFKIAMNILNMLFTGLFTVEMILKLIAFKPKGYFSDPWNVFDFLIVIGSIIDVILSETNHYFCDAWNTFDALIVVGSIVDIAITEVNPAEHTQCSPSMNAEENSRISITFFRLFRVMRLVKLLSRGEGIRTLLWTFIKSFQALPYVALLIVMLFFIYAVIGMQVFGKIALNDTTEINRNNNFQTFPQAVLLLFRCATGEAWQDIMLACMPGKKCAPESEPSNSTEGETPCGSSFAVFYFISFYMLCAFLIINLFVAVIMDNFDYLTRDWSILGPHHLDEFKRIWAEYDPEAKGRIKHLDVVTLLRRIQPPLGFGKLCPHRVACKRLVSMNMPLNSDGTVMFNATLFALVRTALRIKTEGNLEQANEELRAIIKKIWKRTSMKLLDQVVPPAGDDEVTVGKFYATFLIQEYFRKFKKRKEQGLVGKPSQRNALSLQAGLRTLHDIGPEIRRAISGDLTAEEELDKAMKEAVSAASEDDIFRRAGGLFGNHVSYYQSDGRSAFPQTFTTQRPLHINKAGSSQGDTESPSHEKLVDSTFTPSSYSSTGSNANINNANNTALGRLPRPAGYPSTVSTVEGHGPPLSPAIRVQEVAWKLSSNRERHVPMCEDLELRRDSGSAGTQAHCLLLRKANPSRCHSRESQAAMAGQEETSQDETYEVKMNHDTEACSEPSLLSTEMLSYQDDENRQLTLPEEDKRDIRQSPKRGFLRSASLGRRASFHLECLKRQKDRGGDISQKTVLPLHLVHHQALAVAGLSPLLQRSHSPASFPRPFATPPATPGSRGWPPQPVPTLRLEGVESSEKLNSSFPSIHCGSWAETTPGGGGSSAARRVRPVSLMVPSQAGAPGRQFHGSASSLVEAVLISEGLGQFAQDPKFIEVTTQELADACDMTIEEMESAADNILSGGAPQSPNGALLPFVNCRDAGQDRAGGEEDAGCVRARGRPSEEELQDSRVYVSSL

As for `O=C(NC[C@H](c1ccc(Cl)cc1)N1CCOCC1)c1sc(-c2ncccn2)nc1C(F)(F)F`, the Tmax in [1] was 60 min; in data set [14], 34.8 min. Moreover, the Cmax is 2700 nM in [2], 61600 nM in data set [9] and 4640 nM in [10]. For the same molecule, the TDI result on Cytochrome P450 1A2 and at Cytochrome P450 2B6 was “Not Active” each time. In addition, the CLint scaled at 1 µM in [3] was 80 mL/min/kg. Moreover, the “Cp(f)” value in [4] was 164 nM; in data set [12] it was 414 nM; in [13], 71.2 nM; in [17], 1460 nM. For the same molecule, in data set [5], the inhibition at 0.1 µM came out at 80%. Besides, the “inhibition (INH)” value in data set [6] and in data set [7] was “Not Active” throughout. In [8], this molecule displayed an IC50 of 26 nM. Also, the Activity in data set [11] is given as 26.9%; in the data set with Rattus norvegicus [15] it was “Non-Toxic”. Besides, the minimal effective dose in the data set with Rattus norvegicus [16] came to 3 mg/kg. Moreover, the solubility thermodynamic in data set [18] was 16 µg/mL (≈ 32.1 µM).
